Laboratory results taken from ChEMBL document CHEMBL4152290, “1H-Benzo[d]imidazoles and 3,4-dihydroquinazolin-4-ones: Design, synthesis and antitubercular activity” (Eur J Med Chem, 2018).
≈ marks a conversion by molar mass, not a printed value.

Tests used:
[1] = organism: Danio rerio; assay: Induction of neurological impairment in Zebrafish AB embryos assessed as alteration in locomotor activity by measuring swimming activity at 3 to 20 uM measured at 5 days post fertilization; type: organism-based; details: in vivo, 120 h
Outline: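 Larvae were exposed from 2 hpf in fish water with 1% DMSO. At 5 dpf each larva was placed singly in a well of water or treatment solution. After 1 min acclimation, it was video-tracked for 5 min at 15 positions/s, and distance travelled was scored.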

[2] = system: Mycobacterium tuberculosis; assay: Antitubercular activity against Mycobacterium tuberculosis H37Rv ATCC 27294 after 7 days by resazurin dye based assay; type: functional; details: H37Rv ATCC 27294, 168 h
Outline: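 Resazurin microtiter MIC in 7H9 with 10% ADC. Two-fold dilutions from 1 mg/mL DMSO stocks span 25.0–0.05, 10.0–0.02 or 0.02–0.0004 µg/mL, with 2.5% DMSO final. Inoculum is bead-declumped culture grown in 7H9/10% OADC/0.05% Tween 80, diluted to OD600 0.006. Plates run 7 days at 37 °C, then 0.01% resazurin for 48 h. MIC is the lowest concentration preventing the blue-to-pink change. Three independent tests.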

[3] = Cytotoxicity against human HepG2 cells assessed as cell viability at 10 ug/ml after 72 hrs by neutral red uptake assay (reference value: 100%); type: cell-based; details: read-out: Activity
Outline: (§1)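 Seeding was 2×10^3/well for HepG2 and HaCat and 1×10^3/well for Vero. After 24 h, cells received 10 µg/mL final (2% DMSO) for 72 h at 37 °C, 5% CO2. They were washed with PBS, given neutral red 25 µg/mL in serum-free medium for 3 h, washed, and extracted 30 min with acetic acid/EtOH/water 1:50:49. A540 was read. Viability is relative to 2% DMSO controls; mean ± SEM, three experiments in triplicate.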

[4] = Cytotoxicity against human HaCaT cells assessed as cell viability at 10 ug/ml after 72 hrs by MTT assay (reference value: 100%); type: cell-based; details: read-out: Activity
Outline: (§2)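 Cells were grown in DMEM with 10% heat-inactivated FBS and penicillin-streptomycin, seeded at 2×10^3/well (HepG2, HaCat) or 1×10^3/well (Vero), then left 24 h. Compound was applied at 10 µg/mL final (2% DMSO) for 72 h at 37 °C, 5% CO2. MTT 1 mg/mL was added for 3 h, formazan dissolved in DMSO, and A595 read. Viability is expressed relative to 2% DMSO wells; mean ± SEM, triplicates, three independent experiments.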

[5] = Cytotoxicity against human HaCaT cells assessed as cell viability at 10 ug/ml after 72 hrs by neutral red uptake assay (reference value: 100%); type: cell-based; details: read-out: Activity; outline: as §1
[6] = Cytotoxicity against African green monkey Vero assessed as cell viability at 10 ug/ml after 72 hrs by MTT assay (reference value: 100%); type: cell-based; details: chlorocebus sabaeus, Vero cells; read-out: Activity; outline: as §2
[7] = Cytotoxicity against African green monkey Vero assessed as cell viability at 10 ug/ml after 72 hrs by neutral red uptake assay (reference value: 100%); type: cell-based; details: chlorocebus sabaeus, Vero cells; read-out: Activity; outline: as §1
[8] = Selectivity index, ratio of cytotoxic concentration for human HepG2 cells by MTT assay to MIC for Mycobacterium tuberculosis H37Rv ATCC 27294; type: toxicity; details: read-out: Selectivity Index
[9] = Selectivity index, ratio of cytotoxic concentration for human HaCaT cells by neutral red uptake assay to MIC for Mycobacterium tuberculosis H37Rv ATCC 27294; type: toxicity; details: read-out: Selectivity Index
[10] = Selectivity index, ratio of cytotoxic concentration for African green monkey Vero cells by MTT assay to MIC for Mycobacterium tuberculosis H37Rv ATCC 27294; type: toxicity; details: read-out: Selectivity Index
[11] = Selectivity index, ratio of cytotoxic concentration for African green monkey Vero cells by neutral red uptake assay to MIC for Mycobacterium tuberculosis H37Rv ATCC 27294; type: toxicity; details: read-out: Selectivity Index
[12] = Stability of the compound in PBS containing 10% DMSO at 25 degC measured immediately by HPLC analysis; type: physicochemical; details: read-out: Stability
[13] = Stability of the compound in PBS containing 10% DMSO at 25 degC measured after 3 hrs by HPLC analysis; type: physicochemical; details: buffer
[14] = Stability of the compound in PBS containing 10% DMSO at 25 degC measured after 6 hrs by HPLC analysis; type: physicochemical; details: buffer
[15] = Stability of the compound in PBS containing 10% DMSO at 25 degC measured after 9 hrs by HPLC analysis; type: physicochemical; details: buffer
[16] = Stability of the compound in PBS containing 10% DMSO at 25 degC measured after 24 hrs by HPLC analysis; type: physicochemical; details: buffer
[17] = Stability of the compound in PBS containing 10% DMSO at 37 degC measured immediately by HPLC analysis; type: physicochemical; details: read-out: Stability
[18] = Stability of the compound in PBS containing 10% DMSO at 37 degC measured after 3 hrs by HPLC analysis; type: physicochemical; details: read-out: Stability
[19] = Stability of the compound in PBS containing 10% DMSO at 37 degC measured after 12 hrs by HPLC analysis; type: physicochemical; details: read-out: Stability
[20] = organism: Danio rerio; assay: Cardiotoxicity in Zebrafish AB embryos assessed as heart beat rate at 3 uM measured at 2 days post fertilization by stereomicroscopic method (reference value: 128.7 to 146.3 bpm); type: organism-based; details: in vivo, 48 h
[21] = organism: Danio rerio; assay: Cardiotoxicity in Zebrafish AB embryos assessed as heart beat rate at 20 uM measured at 2 days post fertilization by stereomicroscopic method (reference value: 128.7 to 146.3 bpm); type: organism-based; details: in vivo, 48 h
[22] = organism: Danio rerio; assay: Cardiotoxicity in Zebrafish AB embryos assessed as heart beat rate at 15 uM measured at 5 days post fertilization by stereomicroscopic method (reference value: 148.1 to 158.2 bpm); type: organism-based; details: in vivo, 120 h
[23] = organism: Danio rerio; assay: Cardiotoxicity in Zebrafish AB embryos assessed as heart beat rate at 20 uM measured at 5 days post fertilization by stereomicroscopic method (reference value: 148.1 to 158.2 bpm); type: organism-based; details: in vivo, 120 h
[24] = organism: Danio rerio; assay: Toxicity in Zebrafish AB embryos assessed as morphological alteration by measuring effect on body length of larvae at 3 to 20 uM measured at 2 to 5 days post fertilization by stereomicroscopic method; type: organism-based; details: in vivo
Outline: (§3)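 AB embryos are treated from 2 hpf to 5 dpf at 3.0, 15.0 and 20.0 µM in fish water with 1% DMSO, at 28 °C. Controls are fish water and 1% DMSO. Larvae are photographed under a stereomicroscope (3×) at 2 and 5 dpf, n = 30. Body length (µm), ocular distance (µm) and eye surface area (µm²) are measured from the images.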

[25] = organism: Danio rerio; assay: Toxicity in Zebrafish AB embryos assessed as morphological alteration by measuring effect on ocular distance at 3 to 20 uM measured at 2 to 5 days post fertilization by stereomicroscopic method; type: organism-based; details: in vivo; outline: as §3
[26] = organism: Danio rerio; assay: Toxicity in Zebrafish AB embryos assessed as morphological alteration by measuring effect on surface area of eyes at 3 to 20 uM measured at 2 to 5 days post fertilization by stereomicroscopic method; type: organism-based; details: in vivo; outline: as §3
[27] = organism: Danio rerio; assay: Toxicity in Zebrafish AB embryos assessed as effect on larval survival rate at 3 to 20 uM; type: organism-based; details: in vivo
Outline: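 Wild-type AB zebrafish embryos are exposed from 2 hpf to 5 dpf at 3.0, 15.0 and 20.0 µM in fish water with 1% DMSO, at 28 °C on a 14/10 h light-dark cycle. Controls are fish water alone and 1% DMSO. Survival and hatching are checked daily under a stereomicroscope.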

SMILES: CC1CCCCC1NC(=O)CSc1nc2ccccc2c(=O)[nH]1 (configuration not stated)
- Activity [1]: Non-Toxic
- MIC [2]: 0.94 µM (≈ 0.312 µg/mL)
- viability at 72 h, 10 ug/ml [3]: 101%
- viability at 72 h, 10 ug/ml [4]: 100%
- viability at 72 h, 10 ug/ml [5]: 99%
- viability at 72 h, 10 ug/ml [6]: 102%
- viability at 72 h, 10 ug/ml [7]: 95%
- selectivity ratio [8]: ≤ 32
- selectivity ratio [9]: ≤ 32
- selectivity ratio [10]: ≤ 32
- selectivity ratio [11]: ≤ 32
- remaining at 0 h [12]: 100%
- Stability [13]: 128%
- Stability [14]: 122%
- Stability [15]: 127%
- Stability [16]: 138%
- remaining at 0 h [17]: 100%
- remaining at 3 h [18]: 92%
- remaining at 12 h [19]: 70%
- Activity [20]: 156.3 bpm
- Activity [21]: 153.9 bpm
- Activity [22]: 163.4 bpm
- Activity [23]: 160.6 bpm
- Activity [24]: Non-Toxic
- Activity [25]: Non-Toxic
- Activity [26]: Non-Toxic
- Activity [27]: Non-Toxic
